A selection: hits, their analogues and other compounds. The true share with any hit is near 1.8%.
M5 antag: CHRM5 antagonism in calcium assay. P08912. CHO-hM5 cells, Fluo-8 calcium fluorescence, ACh EC80. inhibition, % at 3 µM. 0.59% of 360,000 active. AID 624040;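 active = inhibition above a per-plate cutoff, the mean of that plate's test compounds plus 3 SD, cut at about 27% in these data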
Target sequence (P08912 whole entry, looked up): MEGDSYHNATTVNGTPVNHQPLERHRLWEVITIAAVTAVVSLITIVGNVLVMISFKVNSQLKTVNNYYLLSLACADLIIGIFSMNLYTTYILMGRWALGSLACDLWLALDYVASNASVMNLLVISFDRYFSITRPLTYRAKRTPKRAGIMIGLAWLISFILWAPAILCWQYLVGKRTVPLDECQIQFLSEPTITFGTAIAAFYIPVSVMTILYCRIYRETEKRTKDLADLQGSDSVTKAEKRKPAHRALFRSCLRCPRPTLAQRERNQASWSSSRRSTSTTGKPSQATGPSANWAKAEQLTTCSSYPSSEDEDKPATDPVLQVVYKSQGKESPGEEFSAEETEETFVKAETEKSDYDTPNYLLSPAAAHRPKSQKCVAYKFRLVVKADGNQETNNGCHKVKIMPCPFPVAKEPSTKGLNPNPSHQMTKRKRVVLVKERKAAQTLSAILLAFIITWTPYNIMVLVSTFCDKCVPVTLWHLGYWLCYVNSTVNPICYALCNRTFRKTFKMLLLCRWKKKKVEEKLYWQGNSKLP
CHRM4 agonist: agonists of human muscarinic M4 receptor (CHRM4) | CHO-K1 hM4/Gqi5, Fluo-8 calcium fluorescence; vehicle 0%, full acetylcholine response 100% | activation, % at 3 µM | 0.14% of 360,000 active;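 active = activation above the run mean over all test wells plus 3 SD, cut at about 32% in these data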;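 note: peak over basal fluorescence ratio per well then scaled between controls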
M4 antag: antagonists of human muscarinic M4 receptor (CHRM4) | CHO-hM4 cells, ACh EC80, Fluo-8 calcium fluorescence | inhibition, % at 3 µM | 0.73% of 360,000 active | AID 624125;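 active = inhibition above its plate's cutoff, the mean inhibition of sample wells plus 3 SD, cut at about 27% in these data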
M5 PAM: CHRM5 positive allosteric modulation; P08912; CHO-K1 hM5, Fluo-8 calcium, ACh EC20 PAM; 0% = ACh EC20, 100% = ACh EC100; activation, % at 3 µM; 0.3% of 360,000 active; AID 624038;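 active = activation above the run cutoff, the mean activation of all test compounds plus 3 SD, cut at about 18% in these data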
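system = human M5 receptor in CHO-K1 cells | reagent = EC20 acetylcholine as agonist stimulus | compound dosing = single-point, 3 µM nominal | incubation = Fluo-8 loading 80 min at 37 °C plus 30 min room temperature | detection = Fluo-8 calcium dye fluorescence, kinetic read | benchmarks = low control EC20 acetylcholine (0%), high control EC100 acetylcholine (100%)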
M5 ag: agonists of human muscarinic M5 receptor (CHRM5); activation, % at 3 µM; 0.19% of 360,000 active; P08912; CHO-K1 hM5 cells, Fluo-8 calcium fluorescence; 0% DMSO wells, 100% maximal acetylcholine response; AID 624037;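 active = activation above the run's mean over test compounds plus 3 SD, cut at about 23% in these data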;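 note: signal is peak over basal fluorescence ratio across the kinetic read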
CHRM4 PAM: potentiates acetylcholine response at human M4 receptor | P08173 | CHO-K1 hM4/Gqi5, Fluo-8 calcium fluorescence, ACh EC20; 0% = ACh EC20, 100% = maximal ACh | activation, % at 3 µM | 0.4% of 360,000 active;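 active = activation above its plate's cutoff, the mean activation of sample wells plus 3 SD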
A number is an active result; n = inactive.

SMILES	M5 antag	CHRM4 agonist	M4 antag	M5 PAM	M5 ag	CHRM4 PAM
CCCCN(CCCC)c1ccc(C(=O)c2ccccc2C(=O)O)c(O)c1	n	34	n	n	n	n
CCCCN1C(=O)C(=O)N(CC(=O)Nc2ccccc2C(C)=O)C1=O	n	n	n	n	n	n
C/C(=N\NC(=O)c1nnn(-c2nonc2N)c1-c1ccccc1)c1ccco1	n	n	n	n	n	n
O=C(NN1C(=O)/C(=C/c2ccc(O)c(O)c2)SC1=S)c1ccccc1	n	n	n	n	40	n
CC[C@@H](C)[C@@H]1CN([C@@H](C)CN2CCC[C@H]2CN2C(N)=NC[C@H]2CC(C)C)C(=N)N1CCCC1CCCC1	n	n	n	n	n	n
O=C1CSC(c2ccccc2F)N1c1ccccc1F (centres undefined)	n	n	n	n	n	n
O=S(=O)(Nc1ccc(S(=O)(=O)N2CCCC2)cc1)c1ccc(F)cc1	n	n	n	n	n	n
O=C(c1ccc(N2CCCCC2)c([N+](=O)[O-])c1)N1CCN(S(=O)(=O)c2ccccc2)CC1	n	n	n	n	n	n
c1ccc(-c2cncnc2)cc1	n	n	n	20	n	n
Cc1cccc(C(=O)OCN2C(=O)c3ccccc3C2=O)c1[N+](=O)[O-]	n	n	n	n	n	n
CC(C)(C)c1cc(CCC(=O)NNC(=S)NC(=O)c2ccccc2)cc(C(C)(C)C)c1O	n	36.6	n	n	n	n
COc1ccc(N2CC(C(=O)N3CCN(c4ccccc4)CC3)CC2=O)cc1 (centres undefined)	31.5	n	n	n	n	n
CSCC[C@H](NC(=O)[C@H](Cc1ccccc1)n1c(=O)[nH]c2ccccc2c1=O)C(=O)N[C@@H](Cc1ccccc1)C(=O)O	n	n	n	n	n	n
CCOC(=O)N1CCN(C(=O)c2ccc(Oc3ccc([N+](=O)[O-])cc3)cc2)CC1	n	n	n	n	n	n
CC(C)C[C@H](N)c1nnc(S(=O)(=O)Cc2ccc(F)cc2)o1	n	n	28	n	n	n
CCc1ccc(C2C(C(=O)O)c3ccccc3C(=O)N2C)cc1 (centres undefined)	n	n	n	n	n	n
Cc1cc(C)c(S(=O)(=O)c2ccc(Cl)cc2)c(Cl)n1	n	n	n	n	n	n
N=C1/C(=C\c2coc3ccc(O)cc3c2=O)C(=O)N=C2SC=CN12	n	49.7	n	n	65.2	n
CN1c2ccccc2SC2C(c3ccccc3)=NOC21 (centres undefined)	n	n	n	n	n	n
CC(C)c1cccc(-c2ccc3c(c2)S(=O)(=O)c2cccc(C(=O)NCc4ccccc4Cl)c2C3=O)c1	n	n	n	n	n	n
CC(C)(C)c1ccc(C(=O)COC(=O)CN2C(=O)NC3(CCCC3)C2=O)cc1	n	n	n	n	n	n
Cc1ccccc1CN1CCN(CC2CC3C=CC2C3)CC1 (centres undefined)	n	n	44	n	n	n
CC(Sc1ccc(S(=O)(=O)N2CCOCC2)cc1[N+](=O)[O-])C(=O)O (centres undefined)	n	n	n	n	n	23
CN1CSC2=C(C#N)C(c3cccc(OCc4ccccc4)c3)CC(=O)N2C1 (centres undefined)	n	n	n	n	40	n
O=C(O)Cc1ccc2ccc3ccccc3c2c1	n	n	n	19.2	n	n
SMILES	M5 antag	CHRM4 agonist	M4 antag	M5 PAM	M5 ag	CHRM4 PAM
CC(C)c1ccc(NC(=O)Cc2c(C(=O)O)n(C)c3ccccc23)cc1	n	n	n	n	n	n
COc1ccc(CN2CCN(C(=O)c3c(-c4ccccc4)noc3C)CC2)cc1F	n	n	n	n	n	n
Cc1ccnc(NC(=O)CCNC(=O)c2ccccc2Cl)c1	n	n	n	n	n	21
COc1ccc(Cl)cc1NC(=O)CN(C)C(=O)c1cc2c(s1)CCC(C)C2 (centres undefined)	n	n	n	n	n	n
CCC(C)NC(=O)C1CCN(S(=O)(=O)c2cc([N+](=O)[O-])ccc2Cl)CC1 (centres undefined)	n	n	n	n	n	n
CCOc1ccc(NC(=O)Nc2nc(SCC)ns2)cc1	32.6	n	n	n	n	n
CCOC(=O)C1(Cc2ccc(OC)cc2)CCN(C(=O)CN2CCCCC2=O)CC1	28.4	n	n	n	n	n
O=C(Nc1ccccc1N1CCN(c2ccc(F)cc2)CC1)C12CC3CC(CC(C3)C1)C2	n	n	n	20	n	n
O=C(O)Cc1cn(Cc2cccc(Cl)c2)c2ccccc12	n	n	n	n	n	25.9
O=C(CN1C(=O)c2cccnc2Oc2ccc(Cl)cc21)N1CCCC1	n	n	n	n	n	n
c1ccc2cc(N3CCCCC3)ccc2c1	n	n	n	n	n	n
COCC1CCCN(C(=O)c2cc(COc3ccc4ncccc4c3)on2)C1 (centres undefined)	n	n	n	n	n	n
Cc1ccc(C(=O)c2c(C)oc3c2C(=O)C(=O)c2ccccc2-3)cc1	n	n	n	n	n	n
O=c1c(-c2ccco2)[n+]([O-])c2ccccc2n1OCc1c(F)cccc1F	n	n	n	19	n	n
O=C(Cn1c2ccccc2c2nc3n(c(=O)c21)CCS3)Nc1ccccc1C(F)(F)F	n	n	n	19.2	n	n
OC(c1ccccc1)(C1CCCCC1)C(CN1CCOCC1)c1ccccc1 (centres undefined)	n	n	n	n	n	n
CCN1CCN(CC(=O)N2c3ccccc3Sc3ccccc32)CC1	n	n	31.4	n	n	n
CCCCn1c(N)c(N(CCC(C)C)C(=O)C(C)N2C(=O)c3ccccc3C2=O)c(=O)[nH]c1=O (centres undefined)	n	n	n	n	n	22
CC1CCCN(C(C(=O)NC2CCCCC2)c2cc3c(cc2[N+](=O)[O-])OCO3)C1 (centres undefined)	n	n	n	n	n	25.3
Cc1ccc(Cl)cc1N1CCN(C(=O)C2CCN(S(=O)(=O)c3c(C)nn(C)c3C)CC2)CC1	30	n	n	n	n	n
O=C(Nc1ccccc1-c1ccccc1)C1CCC1	n	54	n	n	n	n
CCOC(=O)c1ccc(CNCc2ccccc2)cc1	n	n	39.6	n	n	n
CC(C)OCCCNC(=S)N1CCC(C(=O)c2ccc(F)cc2)CC1	n	n	n	n	n	n
O=C1c2ccccc2C(Nc2ccc(F)c(Cl)c2)N1c1ccccn1 (centres undefined)	n	n	n	n	n	n
O=C(C=Cc1ccccn1)c1ccccc1	n	n	n	29	n	n
Cc1c(OCc2ccccc2)c(=O)ccn1Cc1ccc(Cl)cc1	n	n	n	n	n	n
CN(C)c1ccc(CN2CCC(C(=O)NC(c3ccc(F)cc3)c3ccc4ccccc4n3)CC2)cc1 (centres undefined)	36	n	n	n	n	n
CCOC(=O)C1=NN(c2ccc(OC)cc2)C2C(=O)N(c3ccccc3OC)C(=O)C12 (centres undefined)	n	n	n	n	n	n
